Active and inactive are the calls of the source. The rule behind the calls is not given here.
Experiments:
[1] = molecular target: T1, Telomerase reverse transcriptase (Homo sapiens, UniProt O14746); assay: Inhibition of telomerase activity in human HT-29 cells using biotin-labeled TeloTAGGG as primer at 62.5 nM preincubated for 48 hrs followed by primer addition measured after 30 mins by PCR-ELISA; type: cell-based
Outline: (§1)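 Cells treated 48 h with 31.2–250 nM, then washed, lysed, and the supernatants stored at −80°C. Extracts were incubated 30 min with biotin-labeled primer for telomeric repeat extension. Products plus internal standard were PCR-amplified, hybridized to digoxigenin probes, captured on streptavidin plates, detected with peroxidase antibody, and read at 450 nm. Heat-inactivated extract (95°C, 10 min) served as negative control. Inhibition is % of untreated means; triplicate.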

SH-SY5Y [2] = assay: Induction of apoptosis in human SH-SY5Y cells assessed as increase in caspase 3/7 activation at 31.2 nM after 24 hrs by caspase-glo 3/7 luminescence assay relative to control; type: functional
Outline: (§2)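 SH-SY5Y cells seeded at 5×10^4 cells/mL and left to adhere overnight, then exposed to 7.8–31.2 nM for 24 h. Caspase-Glo 3/7 reagent, in a volume equal to the medium, was added for 1 h at 37°C. Luminescence from the cleaved aminoluciferin substrate was read and expressed relative to untreated control set at 1.0. DMSO-treated cells served as negative control. Triplicate wells.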

[3] = molecular target: T1, Telomerase reverse transcriptase; assay: Inhibition of telomerase activity in human HT-29 cells using biotin-labeled TeloTAGGG as primer at 250 nM preincubated for 48 hrs followed by primer addition measured after 30 mins by PCR-ELISA; type: cell-based; outline: as §1
[4] = molecular target: T1, Telomerase reverse transcriptase; assay: Inhibition of telomerase activity in human MCF7 cells using biotin-labeled TeloTAGGG as primer preincubated for 48 hrs followed by primer addition measured after 30 mins by PCR-ELISA; type: cell-based; outline: as §1
[5] = Growth inhibition of human HL60 cells at 250 nM after 24 hrs by trypan blue dye exclusion assay; type: functional; conditions: HL-60, 24 h, read-out: GI
Outline: (§3)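 Cells seeded at 5×10^4 cells/mL and left to adhere overnight. They were then exposed to 7.8–250 nM compound or to DMSO vehicle, 3 wells per treatment, at 37°C in 5% CO2 for 24, 48 or 72 h. Trypsinized cells were counted by hemocytometer, and viability was scored by trypan blue exclusion. Read-out is viable cell number, mean ± SE of triplicate wells, from a representative experiment of at least three.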

[6] = molecular target: T1, Telomerase reverse transcriptase; assay: Inhibition of telomerase activity in human M14 cells using biotin-labeled TeloTAGGG as primer at 125 nM preincubated for 48 hrs followed by primer addition measured after 30 mins by PCR-ELISA; type: cell-based; outline: as §1
[7] = molecular target: T1, Telomerase reverse transcriptase; assay: Inhibition of telomerase activity in human H125 cells using biotin-labeled TeloTAGGG as primer at 125 nM preincubated for 48 hrs followed by primer addition measured after 30 mins by PCR-ELISA; type: cell-based; outline: as §1
[8] = molecular target: T1, Telomerase reverse transcriptase; assay: Inhibition of telomerase activity in human MCF7 cells using biotin-labeled TeloTAGGG as primer at 62.5 nM preincubated for 48 hrs followed by primer addition measured after 30 mins by PCR-ELISA; type: cell-based; outline: as §1
[9] = Growth inhibition of human HT-29 cells at 250 nM after 24 hrs by trypan blue dye exclusion assay; type: functional; conditions: HT-29, 24 h, read-out: GI; outline: as §3
[10] = Growth inhibition of human M14 cells at 250 nM after 24 hrs by trypan blue dye exclusion assay; type: functional; conditions: M14, 24 h, read-out: GI; outline: as §3
[11] = Growth inhibition of human SH-SY5Y cells at 250 nM after 24 hrs by trypan blue dye exclusion assay; type: functional; conditions: read-out: GI; outline: as §3
[12] = molecular target: T1, Telomerase reverse transcriptase; assay: Inhibition of telomerase activity in human HT-29 cells using biotin-labeled TeloTAGGG as primer at 125 nM preincubated for 48 hrs followed by primer addition measured after 30 mins by PCR-ELISA; type: cell-based; outline: as §1
[13] = molecular target: T1, Telomerase reverse transcriptase; assay: Inhibition of telomerase activity in human H125 cells using biotin-labeled TeloTAGGG as primer preincubated for 48 hrs followed by primer addition measured after 30 mins by PCR-ELISA; type: cell-based; outline: as §1
[14] = molecular target: T1, Telomerase reverse transcriptase; assay: Inhibition of telomerase activity in human H125 cells using biotin-labeled TeloTAGGG as primer at 250 nM preincubated for 48 hrs followed by primer addition measured after 30 mins by PCR-ELISA; type: cell-based; outline: as §1
[15] = molecular target: T1, Telomerase reverse transcriptase; assay: Inhibition of telomerase activity in human M14 cells using biotin-labeled TeloTAGGG as primer preincubated for 48 hrs followed by primer addition measured after 30 mins by PCR-ELISA; type: cell-based; outline: as §1
[16] = molecular target: T1, Telomerase reverse transcriptase; assay: Inhibition of telomerase activity in human MCF7 cells using biotin-labeled TeloTAGGG as primer at 31.2 nM preincubated for 48 hrs followed by primer addition measured after 30 mins by PCR-ELISA; type: cell-based; outline: as §1
[17] = Growth inhibition of human H125 cells at 250 nM after 24 hrs by trypan blue dye exclusion assay; type: functional; conditions: NCI-H125, 24 h, read-out: GI; outline: as §3
[18] = Growth inhibition of human M14 cells at 250 nM after 24 hrs by cell titer 96 cell proliferation assay; type: functional; conditions: M14, 24 h, read-out: GI
Outline: (§4)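 M14 cells seeded at 8×10^4 cells/mL in 96-well plates and left to adhere overnight. They were treated with 62.5, 125 or 250 nM compound or with DMSO control for up to 72 h. Dye was added for 4 h, followed by solubilization/stop solution, and absorbance was read at 570 nm, zeroed on medium-only wells. Inhibition is given as % versus control. Triplicates in three experiments.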

[19] = Growth inhibition of human MCF7 cells at 250 nM after 24 hrs by trypan blue dye exclusion assay; type: functional; conditions: MCF7, 24 h, read-out: GI; outline: as §3
[20] = molecular target: T1, Telomerase reverse transcriptase; assay: Inhibition of telomerase activity in human M14 cells using biotin-labeled TeloTAGGG as primer at 250 nM preincubated for 48 hrs followed by primer addition measured after 30 mins by PCR-ELISA; type: cell-based; outline: as §1
[21] = molecular target: T1, Telomerase reverse transcriptase; assay: Inhibition of telomerase activity in human M14 cells using biotin-labeled TeloTAGGG as primer at 31.2 nM preincubated for 48 hrs followed by primer addition measured after 30 mins by PCR-ELISA; type: cell-based; outline: as §1
[22] = molecular target: T1, Telomerase reverse transcriptase; assay: Inhibition of telomerase activity in human H125 cells using biotin-labeled TeloTAGGG as primer at 31.2 nM preincubated for 48 hrs followed by primer addition measured after 30 mins by PCR-ELISA; type: cell-based; outline: as §1
[23] = molecular target: T1, Telomerase reverse transcriptase; assay: Inhibition of telomerase activity in human M14 cells using biotin-labeled TeloTAGGG as primer at 62.5 nM preincubated for 48 hrs followed by primer addition measured after 30 mins by PCR-ELISA; type: cell-based; outline: as §1
[24] = molecular target: T1, Telomerase reverse transcriptase; assay: Inhibition of telomerase activity in human H125 cells using biotin-labeled TeloTAGGG as primer at 62.5 nM preincubated for 48 hrs followed by primer addition measured after 30 mins by PCR-ELISA; type: cell-based; outline: as §1
SH-SY5Y [25] = assay: Induction of apoptosis in human SH-SY5Y cells assessed as increase in caspase 3/7 activation at 7.8 to 15.6 nM after 24 hrs by caspase-glo 3/7 luminescence assay; type: functional, cell-based; outline: as §2
[26] = molecular target: T1, Telomerase reverse transcriptase; assay: Inhibition of telomerase activity in human HT-29 cells using biotin-labeled TeloTAGGG as primer preincubated for 48 hrs followed by primer addition measured after 30 mins by PCR-ELISA; type: cell-based; outline: as §1
[27] = molecular target: T1, Telomerase reverse transcriptase; assay: Inhibition of telomerase activity in human MCF7 cells using biotin-labeled TeloTAGGG as primer at 250 nM preincubated for 48 hrs followed by primer addition measured after 30 mins by PCR-ELISA; type: cell-based; outline: as §1
[28] = molecular target: T1, Telomerase reverse transcriptase; assay: Inhibition of telomerase activity in human HT-29 cells using biotin-labeled TeloTAGGG as primer at 31.2 nM preincubated for 48 hrs followed by primer addition measured after 30 mins by PCR-ELISA; type: cell-based; outline: as §1
[29] = molecular target: T1, Telomerase reverse transcriptase; assay: Inhibition of telomerase activity in human MCF7 cells using biotin-labeled TeloTAGGG as primer at 125 nM preincubated for 48 hrs followed by primer addition measured after 30 mins by PCR-ELISA; type: cell-based; outline: as §1
[30] = Growth inhibition of human M14 cells at 250 nM after 72 hrs by cell titer 96 cell proliferation assay; type: functional; conditions: M14, 72 h, read-out: GI; outline: as §4
[31] = Growth inhibition of human M14 cells at 250 nM after 48 hrs by cell titer 96 cell proliferation assay; type: functional; conditions: M14, 48 h, read-out: GI; outline: as §4

T1 sequence (O14746 whole entry): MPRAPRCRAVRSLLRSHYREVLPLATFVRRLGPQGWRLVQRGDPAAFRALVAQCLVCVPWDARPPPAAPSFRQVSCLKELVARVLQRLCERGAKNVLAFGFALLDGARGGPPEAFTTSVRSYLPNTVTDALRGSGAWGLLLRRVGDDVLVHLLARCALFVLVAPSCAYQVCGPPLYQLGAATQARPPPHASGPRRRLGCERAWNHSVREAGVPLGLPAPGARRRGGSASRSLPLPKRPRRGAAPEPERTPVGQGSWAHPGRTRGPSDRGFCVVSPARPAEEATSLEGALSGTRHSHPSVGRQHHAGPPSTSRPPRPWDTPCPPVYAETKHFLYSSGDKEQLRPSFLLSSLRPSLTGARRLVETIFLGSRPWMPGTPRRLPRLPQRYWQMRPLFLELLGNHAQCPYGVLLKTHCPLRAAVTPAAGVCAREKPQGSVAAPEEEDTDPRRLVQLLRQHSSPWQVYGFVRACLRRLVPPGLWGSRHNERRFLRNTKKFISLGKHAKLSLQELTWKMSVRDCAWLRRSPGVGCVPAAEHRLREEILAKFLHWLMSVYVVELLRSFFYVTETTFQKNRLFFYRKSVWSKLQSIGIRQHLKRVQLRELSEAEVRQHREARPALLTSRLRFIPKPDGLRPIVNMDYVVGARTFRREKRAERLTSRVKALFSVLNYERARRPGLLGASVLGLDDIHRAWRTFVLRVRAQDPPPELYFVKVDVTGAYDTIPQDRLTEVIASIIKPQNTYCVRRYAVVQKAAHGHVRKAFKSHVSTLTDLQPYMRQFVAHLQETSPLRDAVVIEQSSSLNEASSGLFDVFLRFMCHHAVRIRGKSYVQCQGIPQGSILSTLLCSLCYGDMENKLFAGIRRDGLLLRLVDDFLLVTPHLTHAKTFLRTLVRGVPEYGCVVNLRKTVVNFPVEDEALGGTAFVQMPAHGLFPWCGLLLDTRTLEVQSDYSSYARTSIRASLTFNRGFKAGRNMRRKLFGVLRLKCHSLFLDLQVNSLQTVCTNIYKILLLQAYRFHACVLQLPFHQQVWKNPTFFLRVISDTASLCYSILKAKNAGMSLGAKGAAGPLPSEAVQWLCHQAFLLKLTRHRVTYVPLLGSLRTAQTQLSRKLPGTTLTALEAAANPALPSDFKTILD

## CC1CCCC2(OC(O)C=CC2=O)O1 (mixture of isomers)
[1]
  inhibition: 53.5%
SH-SY5Y [2]
  fold change (FC): 8.2
[3]
  inhibition: 73.4%
[4]
  IC50: 12.6 to 85.2 nM
  inhibition: Dose-dependent effect
[5]
  inhibition of growth at 0.25 µM: > 90%
[6]
  inhibition: 74%
[7]
  inhibition: 67.6%
[8]
  inhibition: 37.5%
[9]
  inhibition of growth at 0.25 µM: > 90%
[10]
  inhibition of growth at 0.25 µM: > 90%
[11]
  inhibition of growth at 0.25 µM: > 90%
[12]
  inhibition: 69%
[13]
  IC50: 12.6 to 85.2 nM
  inhibition: Dose-dependent effect
[14]
  inhibition: 75.7%
[15]
  IC50: 12.6 to 85.2 nM
  inhibition: Dose-dependent effect
[16]
  inhibition: 0%
[17]
  inhibition of growth at 0.25 µM: > 90%
[18]
  inhibition of growth at 0.25 µM: 36.8%
[19]
  inhibition of growth at 0.25 µM: > 90%
[20]
  inhibition: 82.6%
[21]
  inhibition: 62%
[22]
  inhibition: 13.6%
[23]
  inhibition: 63%
[24]
  inhibition: 48.7%
SH-SY5Y [25]
  Activity: Active
[26]
  IC50: 12.6 to 85.2 nM
  inhibition: Dose-dependent effect
[27]
  inhibition: 78.6%
[28]
  inhibition: 24%
[29]
  inhibition: 67.9%
[30]
  inhibition of growth at 0.25 µM: 61.4%
[31]
  inhibition of growth at 0.25 µM: 56.1%

## C[C@@H]1CCC[C@@]2(O[C@H](O)C=CC2=O)O1
[18]
  inhibition of growth at 0.25 µM: 36.7%
[30]
  inhibition of growth at 0.25 µM: 63.7%
[31]
  inhibition of growth at 0.25 µM: 58.1%

## C[C@H]1CCC[C@]2(O[C@@H](O)C=CC2=O)O1
[18]
  inhibition of growth at 0.25 µM: 40.4%
[30]
  inhibition of growth at 0.25 µM: 66.6%
[31]
  inhibition of growth at 0.25 µM: 64.4%

Source: ChEMBL document CHEMBL3861986, “Synthesis and Enantiomeric Separation of a Novel Spiroketal Derivative: A Potent Human Telomerase Inhibitor with High in Vitro Anticancer Activity” (J Med Chem, 2016)
